Experimental data taken from ChEMBL document CHEMBL1157680, “Isoxazole analogues bind the system xc- transporter: structure-activity relationship and pharmacophore model” (Bioorg Med Chem, 2010).
Calls of active or inactive are those of the source. The rule behind the calls is not given here.

Experiments:
[1] = target: T1, Cystine/glutamate transporter (Homo sapiens) (UniProt Q9UPY5); assay: Inhibition of amino acid transport system xc- in human SNB19 cells assessed as [3H]L-glutamate uptake at 500 uM by liquid scintillation counting; type: cell-based; set-up: scale not given: the % may be the effect or the level left; conditions: SNB-19
T1 sequence (whole entry): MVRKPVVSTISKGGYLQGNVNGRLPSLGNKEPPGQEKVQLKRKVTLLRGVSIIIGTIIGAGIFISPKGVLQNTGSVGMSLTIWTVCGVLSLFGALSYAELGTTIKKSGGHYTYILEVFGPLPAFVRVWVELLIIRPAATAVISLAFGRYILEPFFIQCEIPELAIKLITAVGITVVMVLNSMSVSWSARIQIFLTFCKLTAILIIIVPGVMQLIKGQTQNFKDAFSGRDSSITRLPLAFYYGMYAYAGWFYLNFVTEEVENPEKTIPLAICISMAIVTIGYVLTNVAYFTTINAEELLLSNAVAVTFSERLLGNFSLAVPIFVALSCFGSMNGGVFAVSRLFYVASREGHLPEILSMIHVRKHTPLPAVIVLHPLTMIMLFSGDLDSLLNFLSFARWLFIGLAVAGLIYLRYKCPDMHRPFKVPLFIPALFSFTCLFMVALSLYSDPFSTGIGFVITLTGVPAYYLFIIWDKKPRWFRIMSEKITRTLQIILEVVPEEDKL
Method in brief: (§1)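 Confluent SNB-19 glioma monolayers were refed 2 h before assay, then preincubated 5 min at 30 °C in Na+-free HEPES-buffered Hank's (choline Cl, pH 7.4). Test agent was added together with L-[3H]-glutamate plus unlabeled L-Glu (10–500 μM final). After 5 min at 30 °C, ice-cold washes stopped uptake. Cells were lysed in 0.4 M NaOH and counted by LSC. Results are % of control uptake.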

[2] = target: T1, Cystine/glutamate transporter (Homo sapiens); assay: Inhibition of [3H]L-glutamate uptake at amino acid transport system xc- in human SNB19 cells at 500 uM by liquid scintillation counting; type: cell-based; conditions: SNB-19; method in brief: as §1
[3] = target: T1, Cystine/glutamate transporter (Homo sapiens); assay: Inhibition of amino acid transport system xc- in human SNB19 cells assessed as [3H]L-glutamate uptake at 250 uM by liquid scintillation counting; type: cell-based; set-up: scale not given: the % may be the effect or the level left; conditions: SNB-19; method in brief: as §1
[4] = target: T2, Cystine/glutamate transporter (Homo sapiens, UniProt Q9UPY5); assay: Competitive inhibition of [3H]L-glutamate uptake at amino acid transport system xc- in human SNB19 cells by liquid scintillation counting; type: cell-based, SNB-19
T2 sequence (Q9UPY5 whole entry): T1 sequence (whole entry)
Method in brief: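 SNB-19 glioma monolayers were assayed in Na+-free choline-HEPES Hank's buffer, pH 7.4, at 30 °C. L-[3H]-glutamate with L-Glu (10–500 μM final) and inhibitor were added simultaneously for 5 min. Radioactivity in NaOH lysates was counted by LSC. Ki came from a replot of Km,app values, or from IC50 inhibition curves using the Cheng-Prusoff equation.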

[5] = target: T1, Cystine/glutamate transporter (Homo sapiens); assay: Activity at amino acid transport system xc- in human SNB19 cells assessed as induction of L-glutamate efflux at 500 uM by fluorometric assay; type: cell-based; conditions: SNB-19
Method in brief: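 Paired SNB-19 coverslips were rinsed 10 min in Na+-free HBHS, then placed in a stirred cuvette (2 ml HBHS, 30 °C). NADP+ (1 mM) was added at 0 s and glutamate dehydrogenase (33 U) at 60 s, then the test substrate. L-Glu efflux was followed in real time as NADPH fluorescence. Triton X-100 (0.5%) gave total cellular L-Glu. Efflux was quantified from a cell-free standard curve.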

[6] = target: T2, Cystine/glutamate transporter; assay: Inhibition of amino acid transport system xc- in human SNB19 cells assessed as [3H]L-glutamate uptake by liquid scintillation counting; type: cell-based, SNB-19
[7] = target: T1, Cystine/glutamate transporter (Homo sapiens); conditions: SNB-19, 500 uM
[8] = tested on: LRM55; assay: Inhibition of amino acid transport system xc- in rat LRM55 cells assessed as [3H]L-glutamate uptake at 500 uM by liquid scintillation counting; type: cell-based; set-up: scale not given: the % may be the effect or the level left

SMILES | Activity [1] | Activity [3] | further results
Cc1nn(-c2ccc([N+](=O)[O-])cc2)c(=O)c2noc(C)c12 | 85% | – | inhibition [2]: 15%
Cc1nn(-c2cccc([N+](=O)[O-])c2)c(=O)c2noc(C)c12 | 96% | – | –
Cc1ccc(-n2nc(C)c3c(C)onc3c2=O)cc1 | 94% | – | –
Cc1nn(-c2ccc(C(F)(F)F)cc2)c(=O)c2noc(C)c12 | 99% | – | –
Cc1nn(-c2cc(Cl)cc(Cl)c2)c(=O)c2noc(C)c12 | 89% | – | –
N[C@@H](Cc1c(C(=O)O)noc1COCc1ccccc1)C(=O)O (racemic) | – | 70% | –
N[C@@H](Cc1c(C(=O)O)noc1CCc1cccc2ccccc12)C(=O)O | – | 47% | Ki [4]: 117 µM; Activity [5]: inactive
Cc1nn(-c2cc(C(F)(F)F)cc(C(F)(F)F)c2)c(=O)c2noc(C)c12 | 82% | – | inhibition [2]: 18%
N[C@@H](Cc1c(C(=O)O)noc1CCc1ccccc1)C(=O)O | – | 70% | –
C/C(=N\Nc1ccc([N+](=O)[O-])cc1)c1c(C(=O)O)noc1C | 22% | – | Ki [4]: 60 µM; Activity [5]: inactive; inhibition [2]: 78%; IC50 [6]: 127 µM
Cc1onc(C(=O)O)c1CC(N)C(=O)O (racemic) | – | 101% | –
C/C(=N\Nc1ccccc1)c1c(C(=O)O)noc1C | 56% | – | inhibition [2]: 44%
N[C@@H](Cc1c(C(=O)O)noc1CCc1ccc2ccccc2c1)C(=O)O | – | 37% | Ki [4]: 52 µM; Activity [5]: inactive; inhibition [7]: Active
Cc1onc(C(=O)O)c1CC(N)P(=O)(O)O (racemic) | – | 107% | –
C/C(=N\NC(=O)Nc1ccccc1)c1c(C(=O)O)noc1C | – | 76% | –
C/C(=N\Nc1ccc([N+](=O)[O-])cc1[N+](=O)[O-])c1c(C(=O)O)noc1CCc1ccc2ccccc2c1 | 45% | – | Ki [4]: 113 µM; Activity [5]: inactive; IC50 [6]: 225 µM
COC(C)c1onc(C(=O)O)c1C[C@H](N)C(=O)O (mixture of isomers) | – | 115% | –

SMILES | Activity [1] | Activity [3] | further results
Cc1onc(C(=O)O)c1C[C@H](N)C(=O)O | – | 98% | –
Cc1onc(O)c1C[C@H](N)C(=O)O | – | – | Activity [8]: 95%
CCOC(=O)c1noc(C)c1/C(C)=N/NC(N)=O | – | 103% | –
CCOC(=O)c1noc(C)c1/C(C)=N/NS(=O)(=O)c1ccccc1 | – | 96% | –
CCc1onc(C(=O)O)c1C[C@H](N)C(=O)O | – | 92% | –
COCc1onc(C(=O)O)c1C[C@H](N)C(=O)O | – | 98% | –
Cc1nn(-c2ccc(F)cc2)c(=O)c2noc(C)c12 | 86% | – | –
COc1ccc(-n2nc(C)c3c(C)onc3c2=O)cc1 | 92% | – | –
Cc1nn(-c2ccccc2)c(=O)c2noc(C)c12 | 74% | – | inhibition [2]: 26%
C/C(=N\Nc1ccc([N+](=O)[O-])cc1[N+](=O)[O-])c1c(C(=O)O)noc1C | 45% | 73% | Ki [4]: 147 µM; Activity [5]: inactive; IC50 [6]: 290 µM
C/C(=N\Nc1cc(C(F)(F)F)cc(C(F)(F)F)c1)c1c(C(=O)O)noc1C | 14% | – | Ki [4]: 64 µM; Activity [5]: inactive; inhibition [2]: 86%; IC50 [6]: 129 µM
Cc1nn(-c2ccc(F)cc2F)c(=O)c2noc(C)c12 | 95% | – | –
C/C(=N\NC(N)=O)c1c(C(=O)O)noc1C | – | 91% | –
C/C(=N\NS(=O)(=O)c1ccccc1)c1c(C(=O)O)noc1C | – | 101% | –
C/C(=N\Nc1ccc([N+](=O)[O-])cc1[N+](=O)[O-])c1c(C(=O)O)noc1COCc1ccc2ccccc2c1 | 95% | – | –
C/C(=N\Nc1ccccc1[N+](=O)[O-])c1c(C(=O)O)noc1C | 97% | – | –
